Measured values published in ChEMBL document CHEMBL4038302, “Fibroblast Activation Protein α Activated Tripeptide Bufadienolide Antitumor Prodrug with Reduced Cardiotoxicity” (J Med Chem, 2017).
One block for each compound: values may come before it.

How the values were obtained:
Prolyl endopeptidase FAP [1] = molecular target: T1, Prolyl endopeptidase FAP (Homo sapiens, UniProt Q12884); assay: Prodrug activation assessed as recombinant human FAP-alpha mediated 5-((3S,5R,8R,9S,10S,11S,13R,14S,17R)-3-(2-(4-aminophenyl)acetyl)-11,14-dihydroxy-10,13-dimethyl-12-oxohexadecahydro-1H-cyclopenta[a]phenanthren-17-yl)-2H-pyran-2-one formation by measuring intrinsic clearance at 40 umol/L after 6 hrs by UPLC-MS/MS analysis; conditions: 40 µM
T1 sequence (Q12884 whole entry): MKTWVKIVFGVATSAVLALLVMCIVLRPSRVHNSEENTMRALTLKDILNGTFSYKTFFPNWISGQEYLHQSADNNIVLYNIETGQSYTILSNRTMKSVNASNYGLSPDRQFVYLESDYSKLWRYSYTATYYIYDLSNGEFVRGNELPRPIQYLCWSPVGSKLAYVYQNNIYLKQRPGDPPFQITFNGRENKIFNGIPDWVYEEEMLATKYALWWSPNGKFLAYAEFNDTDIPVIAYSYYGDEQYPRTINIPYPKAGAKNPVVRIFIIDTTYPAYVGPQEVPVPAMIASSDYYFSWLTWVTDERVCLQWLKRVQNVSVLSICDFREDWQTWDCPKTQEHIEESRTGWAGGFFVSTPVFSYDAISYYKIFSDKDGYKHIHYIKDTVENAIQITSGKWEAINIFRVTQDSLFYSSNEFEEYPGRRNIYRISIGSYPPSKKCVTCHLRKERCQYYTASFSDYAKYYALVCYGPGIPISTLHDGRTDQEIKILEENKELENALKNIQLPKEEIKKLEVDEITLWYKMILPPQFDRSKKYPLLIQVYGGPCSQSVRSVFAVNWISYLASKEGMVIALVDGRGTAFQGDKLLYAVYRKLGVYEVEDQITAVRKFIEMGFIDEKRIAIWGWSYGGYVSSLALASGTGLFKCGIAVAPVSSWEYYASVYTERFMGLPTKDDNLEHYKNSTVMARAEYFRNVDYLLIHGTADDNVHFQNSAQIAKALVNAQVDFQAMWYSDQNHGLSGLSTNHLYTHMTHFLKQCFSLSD

Prolyl endopeptidase FAP [2] = molecular target: T1, Prolyl endopeptidase FAP; assay: (§1) Prodrug activation assessed as recombinant human FAP-alpha mediated (S)-((3S,5R,8R,9S,10S,11S,13R,14S,17R)-11,14-dihydroxy-10,13-dimethyl-12-oxo-17-(2-oxo-2H-pyran-5-yl)hexadecahydro-1H-cyclopenta[a]phenanthren-3-yl) 2-amino-3-phenylpropanoate formation by measuring intrinsic clearance after 90 mins by UPLC-MS/MS analysis; conditions: 1.5 h
Outline: (§2)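 Prodrug at 0.625–40 μmol/L incubated with rhFAPα at 0.45 μg/mL and internal standard in 0.2 mL PBS, pH 7.4, at 37 °C for 90 min. Quenched with MeCN and spun at 18 000g for 15 min; product measured by UPLC-MS/MS. S50 and Vmax fitted with an allosteric sigmoidal model; CLint = Vmax/S50. Three independent experiments.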

Prolyl endopeptidase FAP [3] = molecular target: T1, Prolyl endopeptidase FAP; assay: Prodrug activation assessed as recombinant human FAP-alpha mediated (S)-((3S,5R,8R,9S,10S,11S,13R,14S,17R)-11,14-dihydroxy-10,13-dimethyl-12-oxo-17-(2-oxo-2H-pyran-5-yl)hexadecahydro-1H-cyclopenta[a]phenanthren-3-yl) 2-amino-3-phenylpropanoate formation at 40 umol/L after 6 hrs in presence of FAP-alpha inhibitor talabostat by UPLC-MS/MS analysis; conditions: 40 µM
Outline: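 Prodrug at 40 μmol/L incubated with rhFAPα at 0.45 μg/mL in 0.2 mL buffer at 37 °C for 6 h, with bufalin at 2 μmol/L as internal standard. Stopped with acetonitrile and spun at 18 000g for 15 min. Released active form measured by UPLC-MS/MS via peak-area ratio against a standard curve of 0.625–40 μmol/L.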

Prolyl endopeptidase FAP [4] = molecular target: T1, Prolyl endopeptidase FAP; assay: as §1, with “2-amino-3-phenylpropanoate” for “2-amino-3-phenylpropanoate formation”, “concentration of test compound gives half-maximal activity formation” for “intrinsic clearance”; conditions: 1.5 h; outline: as §2
Prolyl endopeptidase FAP [5] = molecular target: T1, Prolyl endopeptidase FAP; assay: Prodrug activation assessed as Vmax for recombinant human FAP-alpha mediated (S)-((3S,5R,8R,9S,10S,11S,13R,14S,17R)-11,14-dihydroxy-10,13-dimethyl-12-oxo-17-(2-oxo-2H-pyran-5-yl)hexadecahydro-1H-cyclopenta[a]phenanthren-3-yl) 2-amino-3-phenylpropanoate formation after 90 mins by UPLC-MS/MS analysis; conditions: 1.5 h; outline: as §2
Prolyl endopeptidase FAP [6] = molecular target: T1, Prolyl endopeptidase FAP; assay: (§3) Prodrug activation assessed as Vmax for recombinant human FAP-alpha mediated (2S,3S)-((3S,5R,8R,9S,10S,11S,13R,14S,17R)-11,14-dihydroxy-10,13-dimethyl-12-oxo-17-(2-oxo-2H-pyran-5-yl)hexadecahydro-1H-cyclopenta[a]phenanthren-3-yl) 2-amino-3-methylpentanoate formation after 90 mins by UPLC-MS/MS analysis; conditions: 1.5 h; outline: as §2
Prolyl endopeptidase FAP [7] = molecular target: T1, Prolyl endopeptidase FAP; assay: as §3, with “as” for “as Vmax for”, “2-amino-3-methylpentanoate by measuring concentration of test compound gives half-maximal activity” for “2-amino-3-methylpentanoate”; conditions: 1.5 h; outline: as §2
Prolyl endopeptidase FAP [8] = molecular target: T1, Prolyl endopeptidase FAP; assay: Prodrug activation assessed as recombinant human FAP-alpha mediated (2S,3S)-((3S,5R,8R,9S,10S,11S,13R,14S,17R)-11,14-dihydroxy-10,13-dimethyl-12-oxo-17-(2-oxo-2H-pyran-5-yl)hexadecahydro-1H-cyclopenta[a]phenanthren-3-yl) 2-amino-3-methylpentanoate formation by measuring intrinsic clearance after 90 mins by UPLC-MS/MS analysis; conditions: 1.5 h; outline: as §2

CL (Prolyl endopeptidase FAP [1]): 7070 µL/min/mg
SMILES: C[C@]12CC[C@H](OC(=O)Cc3ccc(NC(=O)[C@@H]4CCCN4C(=O)CNC(=O)OCc4ccccc4)cc3)C[C@H]1CC[C@@H]1[C@@H]2[C@H](O)C(=O)[C@]2(C)[C@@H](c3ccc(=O)oc3)CC[C@]12O

CL (Prolyl endopeptidase FAP [2]): 42360 µL/min/mg | Drug metabolism (Prolyl endopeptidase FAP [3]): Metabolite_Notdetected | S50 (Prolyl endopeptidase FAP [4]): 8.64 µmol/L | Vmax (Prolyl endopeptidase FAP [5]): 0.366 µmol/min/mg
SMILES: C[C@]12CC[C@H](OC(=O)[C@H](Cc3ccccc3)NC(=O)[C@@H]3CCCN3C(=O)CNC(=O)OCc3ccccc3)C[C@H]1CC[C@@H]1[C@@H]2[C@H](O)C(=O)[C@]2(C)[C@@H](c3ccc(=O)oc3)CC[C@]12O

Vmax (Prolyl endopeptidase FAP [6]): 0.014 µmol/min/mg | S50 (Prolyl endopeptidase FAP [7]): 8.82 µmol/L | CL (Prolyl endopeptidase FAP [8]): 1590 µL/min/mg
SMILES: CC[C@H](C)[C@H](NC(=O)[C@@H]1CCCN1C(=O)CNC(=O)OCc1ccccc1)C(=O)O[C@H]1CC[C@@]2(C)[C@H](CC[C@@H]3[C@@H]2[C@H](O)C(=O)[C@]2(C)[C@@H](c4ccc(=O)oc4)CC[C@]32O)C1
